Published values from different studies.
Lines come from different studies, so protocols differ.
Observed: cell growth or viability

| Structure (SMILES) | cell line | test | setting | IC50 |
| --- | --- | --- | --- | --- |
| COc1cccc2c1C(=O)c1c(O)c3c(c(O)c1C2=O)C[C@@](O)(C(=O)CO)C[C@@H]3O[C@H]1C[C@H](N)[C@H](O)[C@H](C)O1 | ACHN | MTT | 24 h | 36100 nM |
| Cc1cc2c(C(N)=O)cccc2n1-c1nc2c(c(NCc3ccccc3)n1)CCCN2 | RPMI-8226 | ATP luminescence | 72 h | 900 nM |
| C=CCn1c(=O)c2cnc(Nc3ccc(N4CCN(C)CC4)cc3)nc2n1-c1ccc2c(n1)[C@@](O)(CC)CC2 | OVCAR-3 | ATP luminescence | 72 h | 295 nM |
| O=C(O)c1ccc(NCc2cccc([N+](=O)[O-])c2)cc1 | NCI-H69 | resazurin | 72 h | > 100000 nM |
| COc1ccc2c(c1)OC1=C(C(=O)CC(C)(C)C1)C2c1c(C(=O)O)[nH]c2ccccc12 (stereo not drawn) | 3T3-L1 | MTT | 72 h | 24.5 µg/mL |
| COc1ccc(CNc2ccc(C(=O)O)cc2)cc1OC | NCI-H69 | resazurin | 72 h | > 100000 nM |
| CC(C)(C)c1cnc(CSc2cnc(NC(=O)C3CCN(C(=O)CCOCCCN4Cc5cc6c(cc5C4)C(=O)N(C4CCC(=O)NC4=O)C6=O)CC3)s2)o1 (stereo not drawn) | TC-71 | MTT | 72 h | 16.9 nM |
| O=C(O)c1ccc(NCc2cccc(O)c2)cc1 | NCI-H69 | resazurin | 72 h | > 100000 nM |
| CC(C)(C)c1cnc(CSc2cnc(NC(=O)C3CCN(C(=O)CCOCCN4Cc5cc6c(cc5C4)C(=O)N(C4CCC(=O)NC4=O)C6=O)CC3)s2)o1 (stereo not drawn) | TC-71 | MTT | 72 h | 8.93 nM |
| Cc1cc2c(C(N)=O)cccc2n1-c1nc2c(c(NCc3ccccn3)n1)CCCN2 | RPMI-8226 | ATP luminescence | 72 h | 1400 nM |
| CC(C)(C)c1cnc(CSc2cnc(NC(=O)C3CCN(C(=O)CCCCN4Cc5cc6c(cc5C4)C(=O)N(C4CCC(=O)NC4=O)C6=O)CC3)s2)o1 (stereo not drawn) | TC-71 | MTT | 72 h | 13 nM |
| CONC(=O)Cc1c(C)n(-c2nc3c(c(NCc4ccccc4)n2)CCCN3)c2ccccc12 | RPMI-8226 | ATP luminescence | 72 h | 8000 nM |
| CC(C)(C)c1cnc(CSc2cnc(NC(=O)C3CCN(C(=O)CCCCCN4Cc5cc6c(cc5C4)C(=O)N(C4CCC(=O)NC4=O)C6=O)CC3)s2)o1 (stereo not drawn) | TC-71 | MTT | 72 h | 4.71 nM |
| O=C(O)c1ccc(NCc2ccc(Cl)cc2)cc1 | NCI-H69 | resazurin | 72 h | > 100000 nM |
| Cc1cc2c(C(N)=O)cccc2n1-c1nc2c(c(OCc3ccccc3)n1)CCCN2 | RPMI-8226 | ATP luminescence | 72 h | 4500 nM |
| CSc1ccc(CNc2ccc(C(=O)O)cc2)cc1 | NCI-H69 | resazurin | 72 h | > 100000 nM |
| CC(C)(C)c1cnc(CSc2cnc(NC(=O)C3CCN(C(=O)CCCCCCCCCCCN4Cc5cc6c(cc5C4)C(=O)N(C4CCC(=O)NC4=O)C6=O)CC3)s2)o1 (stereo not drawn) | TC-71 | MTT | 72 h | 79.9 nM |
| Cc1cc2c(C(N)=O)nccc2n1-c1nc2c(c(NCc3ccccc3)n1)CCCN2 | RPMI-8226 | ATP luminescence | 72 h | 4900 nM |
| CC(C)(C)c1cnc(CSc2cnc(NC(=O)C3CCN(C(=O)CCCCCCCCCN4Cc5cc6c(cc5C4)C(=O)N(C4CCC(=O)NC4=O)C6=O)CC3)s2)o1 (stereo not drawn) | TC-71 | MTT | 72 h | 71.7 nM |
| Cc1cc2c(C(N)=O)cccc2n1-c1nc2c(c(NCc3cccnc3)n1)CCCN2 | RPMI-8226 | ATP luminescence | 72 h | 2000 nM |
| O=C(O)c1ccc(NCc2ccc(Br)cc2)cc1 | NCI-H69 | resazurin | 72 h | > 100000 nM |
